ChEMBL document CHEMBL5104184, “Chemical Toolkit for PARK7: Potent, Selective, and High-Throughput” (J Med Chem, 2022)
The source made the active and inactive calls. No cut-off for these calls is given here.

How the values were obtained:
[1] = target: T1, Parkinson disease protein 7 (Homo sapiens) (UniProt Q99497); assay: Inhibition of PARK7 in human HEK293T cells assessed as reduction in JQ-92 labelled PARK7 band intensity at 0.1 to 50 uM incubated for 1 hr followed by incubation with JQ-92 for 30 mins by fluorescence scanning based analysis; format: cell-based; conditions: dose 0.1-50 µM, time 90.0 min
T1 sequence (whole entry): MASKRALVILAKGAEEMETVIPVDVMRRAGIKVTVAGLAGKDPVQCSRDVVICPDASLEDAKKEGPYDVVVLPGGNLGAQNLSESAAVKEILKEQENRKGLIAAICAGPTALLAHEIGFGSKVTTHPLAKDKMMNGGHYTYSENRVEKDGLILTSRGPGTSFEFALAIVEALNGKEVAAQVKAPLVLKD

[2] = target: T1, Parkinson disease protein 7 (Homo sapiens); assay: Inhibition of PARK7 in human HEK293T cells assessed as reduction in JQ-92 labelled PARK7 band intensity at 1 uM incubated for 1 hr followed by incubation with JQ-92 for 30 mins by fluorescence scanning based analysis; format: cell-based; conditions: time 90.0 min
[3] = target: T1, Parkinson disease protein 7 (Homo sapiens); assay: Inhibition of N-terminal GST-tagged human recombinant PARK7 expressed in Escherichia coli BL21(DE3)Rosetta2 cells using DiFMUAc as substrate at 12.5 to 100 uM preincubated with enzyme for 1 hr followed by substrate addition and measured for 1 hr by DiFMUAc assay based fluorescence analysis; conditions: dose 12.5-100 µM, time 2.0 hrs
How it was run: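 PARK7 GST fusion was expressed in E. coli BL21(DE3) Rosetta2, purified on glutathione beads, cut with 3C protease and polished by SEC. Enzyme at 0.1 μM final in PBS was preincubated with compound at 100, 37.5 or 12.5 μM final. DiFMUAc was then added at 300 μM final, and fluorescence (ex/em 350/450 nm) was monitored for 1 h. Run in triplicate.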

[4] = target: Ubiquitin carboxyl-terminal hydrolase isozyme L1 (Homo sapiens) (UniProt P09936); assay: Inhibition of UCHL1 in human HEK293T cells assessed as reduction in Rho-Ub-PA-labelled UCHL1 band intensity at 5 uM incubated for 1 hr followed by incubation with Rho-Ub-PA for 30 mins by fluorescence scanning based analysis; format: cell-based; conditions: time 90.0 min
[5] = target: Ubiquitin carboxyl-terminal hydrolase isozyme L1 (Homo sapiens) (UniProt P09936); assay: Inhibition of UCHL1 (unknown origin) using SRK59 as fluorescent probe at 2 uM preincubated for 1 hr followed by SRK59 addition for 30 mins by Gel-based competition assay; conditions: time 90.0 min
How it was run: (§1)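 Recombinant PARK7 and UCHL1 (1 μM each, mixed) or PARK7 alone, in 50 mM Tris-HCl, 150 mM NaCl, 2 mM TCEP, pH 7.5. Treated with compound at 2 μM or a serial dilution for 1 h at 37 °C. Then 8RK59 probe (2 μM final) added for 30 min at 37 °C. Run on SDS-PAGE; remaining labelling read by fluorescence scan.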

[6] = target: T1, Parkinson disease protein 7 (Homo sapiens); assay: Binding affinity to N-terminal GST-tagged human recombinant PARK7 expressed in Escherichia coli BL21(DE3)Rosetta2 cells at 1 uM measured after 1 hr by coomassie staining based analysis
How it was run: (§2)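 Purified recombinant PARK7 (GST-tagged in E. coli BL21(DE3) Rosetta2, tag removed by 3C protease, then gel filtration), 1 μM final. Incubated with probe at 0, 0.1, 0.5, 1, 2, 5 or 10 μM for 1 h at 37 °C in 50 mM Tris-HCl, 150 mM NaCl, 2 mM TCEP, pH 7.5. Stopped with LDS sample buffer, run on SDS-PAGE, read by fluorescence scan, then Coomassie stain.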

[7] = target: T1, Parkinson disease protein 7 (Homo sapiens); assay: Binding affinity to N-terminal GST-tagged human recombinant PARK7 expressed in Escherichia coli BL21(DE3)Rosetta2 cells at 1 uM measured after 1 hr by fluorescence scanning analysis; how it was run: as §2
[8] = target: T1, Parkinson disease protein 7 (Homo sapiens); assay: Binding affinity to N-terminal GST-tagged human recombinant PARK7 expressed in Escherichia coli BL21(DE3)Rosetta2 cells at 5 uM measured after 1 hr by coomassie staining based analysis; how it was run: as §2
[9] = target: T1, Parkinson disease protein 7 (Homo sapiens); assay: Binding affinity to N-terminal GST-tagged human recombinant PARK7 expressed in Escherichia coli BL21(DE3)Rosetta2 cells at 5 uM measured after 1 hr by fluorescence scanning analysis; how it was run: as §2
[10] = target: T1, Parkinson disease protein 7 (Homo sapiens); assay: Inhibition of N-terminal GST-tagged human recombinant PARK7 expressed in Escherichia coli BL21(DE3)Rosetta2 cells using SRK59 as fluorescent probe at 2 uM preincubated for 1 hr followed by SRK59 addition for 30 mins by Gel-based competition assay; conditions: time 90.0 min; how it was run: as §1
[11] = target: T1, Parkinson disease protein 7 (Homo sapiens); assay: Binding affinity to N-terminal GST-tagged human recombinant PARK7 expressed in Escherichia coli BL21(DE3)Rosetta2 cells at 2 uM measured after 1 hr by coomassie staining based analysis; how it was run: as §2
[12] = target: T1, Parkinson disease protein 7 (Homo sapiens); assay: Binding affinity to PARK7 in UCHL1 knockdown human HEK293T cells at 1 uM incubated for 1 hr by fluorescence scanning based analysis; format: cell-based
How it was run: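 HEK293T cells were siRNA-transfected with Dharmafect 1 and cultured 3 days, then lysed in Triton X-100/TCEP Tris buffer (pH 7.5) with protease inhibitors. Lysate labelled with probe at 1 μM final for 1 h at 37 °C. Read by SDS-PAGE Cy5 fluorescence scan (635/655 nm), then immunoblot for UCHL1/PARK7 with actin as loading control.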

[13] = target: T1, Parkinson disease protein 7 (Homo sapiens); assay: Binding affinity to PARK7 in human HEK293T cells at 1 uM incubated for 1 hr by fluorescence scanning based analysis; format: cell-based
[14] = target: T1, Parkinson disease protein 7 (Homo sapiens); assay: Binding affinity to PARK7 in human HEK293T cells at 0.5 to 1 uM incubated for 1 hr by western blot analysis; format: cell-based; conditions: dose 0.5-1 µM
[15] = target: T1, Parkinson disease protein 7 (Homo sapiens); assay: Binding affinity to PARK7 in human HEK293T cells at 0.5 uM incubated for 1 hr by fluorescence scanning based analysis; format: cell-based
[16] = target: T1, Parkinson disease protein 7 (Homo sapiens); assay: Binding affinity to N-terminal GST-tagged human recombinant PARK7 expressed in Escherichia coli BL21(DE3)Rosetta2 cells at 2 uM measured after 1 hr by fluorescence scanning analysis; how it was run: as §2
[17] = target: T1, Parkinson disease protein 7 (Homo sapiens); assay: Inhibition of PARK7 in human HEK293T cells assessed as reduction in JQ-92 labelled PARK7 band intensity incubated for 1 hr followed by incubation with JQ-92 for 30 mins by fluorescence scanning based analysis; format: cell-based; conditions: dose 0.1-20 µM, time 90.0 min, DDE = dose-dependent effect
[18] = target: Ubiquitin carboxyl-terminal hydrolase isozyme L1 (Homo sapiens) (UniProt P09936); assay: Inhibition of UCHL1 (unknown origin) using SRK59 as fluorescent probe at 20 uM preincubated for 1 hr followed by SRK59 addition for 30 mins by Gel-based competition assay; conditions: time 90.0 min; how it was run: as §1
[19] = target: T1, Parkinson disease protein 7 (Homo sapiens); assay: Inhibition of N-terminal GST-tagged human recombinant PARK7 expressed in Escherichia coli BL21(DE3)Rosetta2 cells using SRK59 as fluorescent probe at 0.5 uM preincubated for 1 hr followed by SRK59 addition for 30 mins by Gel-based competition assay; conditions: time 90.0 min; how it was run: as §1
[20] = target: T1, Parkinson disease protein 7 (Homo sapiens); assay: Inhibition of N-terminal GST-tagged human recombinant PARK7 expressed in Escherichia coli BL21(DE3)Rosetta2 cells using SRK59 as fluorescent probe at 1 to 2 uM preincubated for 1 hr followed by SRK59 addition for 30 mins by Gel-based competition assay; conditions: dose 1-2 µM, time 90.0 min; how it was run: as §1

Sequence of Ubiquitin carboxyl-terminal hydrolase isozyme L1 (Homo sapiens) (P09936 whole entry, looked up): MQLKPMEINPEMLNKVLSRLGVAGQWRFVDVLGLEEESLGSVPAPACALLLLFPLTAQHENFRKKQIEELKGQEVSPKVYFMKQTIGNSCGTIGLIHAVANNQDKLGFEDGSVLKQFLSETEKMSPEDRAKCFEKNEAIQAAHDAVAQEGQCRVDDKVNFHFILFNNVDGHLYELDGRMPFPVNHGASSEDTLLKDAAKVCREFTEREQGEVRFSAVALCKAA

O=c1ccc(NS(=O)(=O)c2cccc(S(=O)(=O)F)c2)c[nH]1
inhibition [1]: Active
inhibition [2]: 100%
inhibition [3]: Active

O=C(O)c1csc(C(=O)CCl)c1
inhibition [1]: Active
inhibition [3]: Active

CCC(C)c1ccc(NC(=O)CCl)cc1 (stereo not drawn)
inhibition [1]: Active
inhibition [3]: Active

N#CN1CC[C@H](C(=O)Nc2nc3c(s2)CN(C(=O)CN=[N+]=[N-])CC3)C1
inhibition [4]: Active
inhibition [5]: Active

N#CN1CC[C@@H](C(=O)Nc2nc3c(s2)CN(C(=O)Cn2cc(CCCNC(=O)c4ccc(-c5c6ccc(=N)cc-6oc6cc(N)ccc56)c(C(=O)O)c4)nn2)CC3)C1
Activity [6]: Active
Activity [7]: Active

N#CN1CC[C@H](C(=O)Nc2ncc(N3CCOCC3)s2)C1
inhibition [4]: Active

CC1=CC(C)=[N+]2C1=C(CCCCc1cn(CC(=O)N3CCc4nc(NC(=O)[C@@H]5CCN(C#N)C5)sc4C3)nn1)c1c(C)cc(C)n1[B-]2(F)F
Activity [8]: Active
Activity [9]: Active

N#CN1CC[C@H](C(=O)Nc2nc3c(s2)CN(C(=O)CCCCBr)CC3)C1
inhibition [10]: Active
inhibition [5]: 100%

CC[N+]1=C(/C=C/C=C/C=C2/N(CCCCCC(=O)NCCCc3cn(CC(=O)N4CCc5nc(NC(=O)[C@@H]6CCN(C#N)C6)sc5C4)nn3)c3ccc(S(=O)(=O)O)cc3C2(C)C)C(C)(C)c2cc(S(=O)(=O)[O-])ccc21
Activity [11]: Active
Activity [12]: Active
Activity [13]: Active
Activity [14]: Active
Activity [15]: Active
Activity [6]: Active
Activity [7]: Active
Activity [16]: Active

N#CN1CC[C@H](C(=O)Nc2nc3c(s2)CN(C(=O)Cc2ccncc2)CC3)C1
inhibition [10]: Active
inhibition [5]: 100%

N#CN1CC[C@@H](C(=O)Nc2nc3c(s2)CN(C(=O)CN=[N+]=[N-])CC3)C1
inhibition [17]: Dde
inhibition [18]: Active
inhibition [10]: 100%
inhibition [19]: Active
inhibition [20]: 100%

CN1C(=O)CC(C(=O)N2CCc3nc(NC(=O)[C@H]4CCN(C#N)C4)sc3C2)[C@@H]1c1cccnc1 (stereo partly drawn)
inhibition [10]: Active
inhibition [5]: 100%
